For orientation: Emax means the greatest response seen or fitted, relative to the assay's reference. One may read the EC50 as the concentration at which the effect is half-maximal. Broadly, the Ki is the equilibrium dissociation constant of an inhibitor or competing ligand from its target. By IC50 is commonly meant the midpoint of a concentration-inhibition curve.

Data set [1] in a line: Cardiovascular toxicity in human coronary arteries assessed as induction of vasoconstriction after 30 mins relative to serotonin. Set-up: species or system Coronary artery. The method in brief:
(§1)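 Ex vivo human arteries in tissue baths; test agent applied up to 10 µM and contraction recorded. Serotonin (10 µM) added to each bath at session end as the reference for maximal vessel contractility; contraction expressed as percent of serotonin maximum.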

Data set [2] in a line: Cardiovascular toxicity in human coronary arteries assessed as induction of vasoconstriction after 30 mins. Details: species or system Coronary artery. The conditions noted are these: for Activity: 0.5 h; for EC50 at 30 min: human coronary arteries. The method in brief: as §1
The target in data set [3] is Calcitonin gene-related peptide type 1 receptor (Homo sapiens, UniProt O60894+Q16602). Description: Displacement of [125I]CGRP from CGRP receptor in human SK-N-MC cell membrane after 2 hrs. Format: cell membranes.
In data set [4] the target is T1, Cytochrome P450 3A4 (Homo sapiens, UniProt P08684). Description: Inhibition of human recombinant CYP3A4 expressed in baculo-virus infected insect microsomes using benzyloxyresorufin as substrate after 45 mins by fluorescence detection assay. Format: ADME, Microsome.
A short description of data set [5]: Cardiovascular toxicity in human coronary arteries assessed as induction of vasoconstriction up to 10 uM after 30 mins. Set-up: species or system Coronary artery. The conditions noted are these: 0.5 h. The method, boiled down:
as §1

Data set [6] relates to Callithrix jacchus. As to the kind of experiment: Antimigraine activity in sc dosed marmosets assessed as inhibition of CGRP-induced increase in facial blood flow administered 30 mins post CGRP-challenge measured up to 105 mins by laser doppler flowmetry. In kind it is functional, organism-based. The method, boiled down:
(§2)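 Anesthetized marmosets; facial blood flow raised by iv hαCGRP (10 µg/kg) at 45 min intervals (-30, 15, 60, 105 min). Antagonist given sc at 0 min (dose range 0.3–1 mg/kg). CGRP-induced changes in facial blood flow read by laser Doppler flowmetry.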

For data set [7], the target named is T1, Cytochrome P450 3A4. As to the kind of experiment: Inhibition of human recombinant CYP3A4 expressed in baculo-virus infected insect microsomes using 7-benzyloxy-4-trifluoromethylcoumarin as substrate after 20 mins by fluorescence detection assay. Format: ADME, Microsome.
Data set [8] deals with Callithrix jacchus. As to the kind of experiment: Antimigraine activity in marmosets assessed as inhibition of CGRP-induced increase in facial blood flow at 1 mg/kg, sc administered 30 mins post CGRP-challenge measured up to 105 mins by laser doppler flowmetry. Format: functional, organism-based. Details: dose 1 mg/kg. The method, boiled down: as §2

Active and inactive are the calls of the source. No cut-off for these calls is given here. Where only a bound is given, the exact number is not on record here.

T1 sequence (P08684 whole entry): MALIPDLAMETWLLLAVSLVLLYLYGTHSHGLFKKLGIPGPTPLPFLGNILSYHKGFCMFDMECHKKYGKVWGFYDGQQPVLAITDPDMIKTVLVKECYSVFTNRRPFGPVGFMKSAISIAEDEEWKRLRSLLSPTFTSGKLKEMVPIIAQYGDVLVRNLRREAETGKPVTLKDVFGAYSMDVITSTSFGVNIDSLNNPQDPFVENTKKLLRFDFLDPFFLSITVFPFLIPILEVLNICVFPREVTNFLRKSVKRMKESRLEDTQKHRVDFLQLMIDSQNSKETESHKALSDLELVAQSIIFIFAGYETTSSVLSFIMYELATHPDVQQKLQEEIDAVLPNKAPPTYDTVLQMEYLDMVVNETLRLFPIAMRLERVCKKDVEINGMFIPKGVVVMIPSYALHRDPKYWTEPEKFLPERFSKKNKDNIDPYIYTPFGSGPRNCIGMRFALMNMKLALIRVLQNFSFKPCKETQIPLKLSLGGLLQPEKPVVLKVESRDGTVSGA
Sequence of Calcitonin gene-related peptide type 1 receptor (Q16602 whole entry, one chain of several): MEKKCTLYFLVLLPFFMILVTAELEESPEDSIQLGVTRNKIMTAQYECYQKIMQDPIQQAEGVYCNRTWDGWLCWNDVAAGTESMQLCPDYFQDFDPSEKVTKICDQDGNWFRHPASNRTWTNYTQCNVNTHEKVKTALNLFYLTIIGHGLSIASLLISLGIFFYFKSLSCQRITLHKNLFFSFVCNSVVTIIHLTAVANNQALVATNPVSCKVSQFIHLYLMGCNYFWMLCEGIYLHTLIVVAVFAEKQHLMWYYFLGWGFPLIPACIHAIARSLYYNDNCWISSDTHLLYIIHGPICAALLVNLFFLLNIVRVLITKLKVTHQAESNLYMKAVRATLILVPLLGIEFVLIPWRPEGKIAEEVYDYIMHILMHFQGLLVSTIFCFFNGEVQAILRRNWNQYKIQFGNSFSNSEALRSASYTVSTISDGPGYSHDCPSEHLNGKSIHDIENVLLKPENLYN

For `CNS(=O)(=O)Cc1ccc2[nH]cc(CCN(C)C)c2c1`, in data set [1], the maximum response (Emax) at 0.5 h was 48%. For the same molecule, in data set [2], the Activity result is “Dose-dependent effect” and the 50% effective concentration (EC50) at 30 min is 120 nM.
Consider `O=C(N[C@H](Cc1c[nH]c2ccccc12)C(=O)N1CCC(N2CCCCC2)CC1)N1CCC(n2c(=O)[nH]c3ccccc32)CC1`, for which, in data set [3], the Ki is 84 nM. Besides, on Cytochrome P450 3A4 [4], the IC50 is more than 40000 nM.
Take `O=C(N[C@@H](Cc1cc(Br)c(O)c(Br)c1)C(=O)N1CCC(N2CCCCC2)CC1)N1CCC(n2c(=O)[nH]c3ccccc32)CC1`: in data set [3], the Ki is more than 1000 nM.
For `O=C(NC(Cc1ccc2[nH]ccc2c1)C(=O)N1CCC(N2CCCCC2)CC1)N1CCC(n2c(=O)[nH]c3ccccc32)CC1` (racemic), the Ki in data set [3] was determined as 32 nM. Also, the IC50 on Cytochrome P450 3A4 [4] was found to be 2500 nM.
Turning to `O=C(N[C@H](Cc1ccc2nn[nH]c2c1)C(=O)N1CCC(N2CCCCC2)CC1)N1CCC(N2Cc3ccccc3NC2=O)CC1`, the inhibition constant (Ki) in data set [3] worked out at 0.55 nM. In addition, the IC50 at Cytochrome P450 3A4 [4] came to 23000 nM.
The matching figures for `O=C(N[C@H](Cc1ccc(-c2ccccc2)cc1)C(=O)N1CCC(N2CCCCC2)CC1)N1CCC(n2c(=O)[nH]c3ccccc32)CC1`: 250 nM and 1300 nM.
In the same order, the values of `CC(C)C[C@@H](NC(=O)N1CCC(n2c(=O)[nH]c3ccccc32)CC1)C(=O)N1CCC(N2CCCCC2)CC1` are 2400 nM and 16000 nM.
Turning to `CN(C)CCc1c[nH]c2ccc(C[C@H]3COC(=O)N3)cc12` [ZOLMITRIPTAN], in data set [1], the Emax at 0.5 h is 39%. In data set [2], the Activity result was “Dose-dependent effect” and the EC50 at 30 min was found to be 40 nM.
For `O=C(O)CC[C@@H](NC(=O)N1CCC(n2c(=O)[nH]c3ccccc32)CC1)C(=O)N1CCC(N2CCCCC2)CC1`, in data set [3], the Ki was more than 1000 nM.
The same measure, in the same setting: next, `O=C(N[C@H](Cc1ccccc1)C(=O)N1CCC(N2CCCCC2)CC1)N1CCC(n2c(=O)[nH]c3ccccc32)CC1`: 300 nM.
Still for that read-out and setting: next, `NC(=O)CC[C@@H](NC(=O)N1CCC(n2c(=O)[nH]c3ccccc32)CC1)C(=O)N1CCC(N2CCCCC2)CC1`: more than 1000 nM; `O=C(N[C@H](CCc1ccc(O)cc1)C(=O)N1CCC(N2CCCCC2)CC1)N1CCC(n2c(=O)[nH]c3ccccc32)CC1`: 2100 nM.
As for `O=C(N[C@H](Cc1ccc2[nH]ncc2c1)C(=O)N1CCC(N2CCCCC2)CC1)N1CCC(N2Cc3ccccc3NC2=O)CC1`, in data set [5], the Activity result is “Non-toxic”. For the same molecule, in the data set with Callithrix jacchus [6], the inhibition result was “Dose-dependent effect”.
In the case of `Nc1ccc(C[C@@H](NC(=O)N2CCC(n3c(=O)[nH]c4ccccc43)CC2)C(=O)N2CCC(N3CCCCC3)CC2)cc1`, in data set [3], the Ki turned out to be 750 nM.
Turning to `O=C(N[C@H](Cc1ccc2ccccc2c1)C(=O)N1CCC(N2CCCCC2)CC1)N1CCC(n2c(=O)[nH]c3ccccc32)CC1`, the Ki in data set [3] was 230 nM. Also, the IC50 at Cytochrome P450 3A4 [4] amounted to 30 nM.
The matching figures for `Cn1cc(C[C@@H](NC(=O)N2CCC(n3c(=O)[nH]c4ccccc43)CC2)C(=O)N2CCC(N3CCCCC3)CC2)c2ccccc21`: 16 nM and 100 nM.
With `O=C(N[C@H](CCc1ccccc1)C(=O)N1CCC(N2CCCCC2)CC1)N1CCC(n2c(=O)[nH]c3ccccc32)CC1`, the Ki in data set [3] is more than 1000 nM.
On to `O=C(N[C@H](Cc1csc2ccccc12)C(=O)N1CCC(N2CCCCC2)CC1)N1CCC(n2c(=O)[nH]c3ccccc32)CC1`, for which the IC50 came out at 870 nM on Cytochrome P450 3A4 [7] and 84 nM on Cytochrome P450 3A4 [4]. The Ki in data set [3] amounted to 0.55 nM.
In the case of `O=C(N[C@@H](Cc1ccc2[nH]ncc2c1)C(=O)N1CCC(N2CCCCC2)CC1)N1CCC(N2Cc3ccccc3NC2=O)CC1`, the inhibition result with Callithrix jacchus [8] was “inactive”. For the same molecule, the IC50 on Cytochrome P450 3A4 [4] came out at 7300 nM.
With `O=C1Cc2cc(C[C@@H](NC(=O)N3CCC(N4Cc5ccccc5NC4=O)CC3)C(=O)N3CCC(N4CCCCC4)CC3)ccc2N1`, the Ki in data set [3] is 0.65 nM. For the same molecule, the IC50 on Cytochrome P450 3A4 [4] is 11000 nM.
Regarding `O=C(NC(Cc1ccc2[nH]ncc2c1)C(=O)N1CCC(N2CCCCC2)CC1)N1CCC(n2c(=O)[nH]c3ccccc32)CC1` (racemic), the Ki in data set [3] is 68 nM. On Cytochrome P450 3A4 [4], the IC50 was 17000 nM. Moreover, the Activity entry in data set [5] is “Non-toxic”.
For `O=C(N[C@H](Cc1ccc(O)cc1)C(=O)N1CCC(N2CCCCC2)CC1)N1CCC(n2c(=O)[nH]c3ccccc32)CC1`, in data set [3], the Ki stood at 2.5 nM. Besides, the IC50 on Cytochrome P450 3A4 [4] is more than 40000 nM.
With `Cc1nc2cc(C[C@@H](NC(=O)N3CCC(N4Cc5ccccc5NC4=O)CC3)C(=O)N3CCC(N4CCCCC4)CC3)ccc2[nH]1`, the Ki in data set [3] came out at 28 nM.
Consider `CC(=O)Nc1ccc(C[C@@H](NC(=O)N2CCC(n3c(=O)[nH]c4ccccc43)CC2)C(=O)N2CCC(N3CCCCC3)CC2)cc1`, for which the inhibition constant Ki in data set [3] is 1900 nM.
As for `O=C(N[C@@H](C(=O)N1CCC(N2CCCCC2)CC1)c1ccccc1)N1CCC(n2c(=O)[nH]c3ccccc32)CC1`, the Ki in data set [3] is more than 1000 nM.
In the case of `O=C(N[C@H](Cc1cc(Br)c(O)c(Br)c1)C(=O)N1CCC(N2CCCCC2)CC1)N1CCC(n2c(=O)[nH]c3ccccc32)CC1`, the Ki in data set [3] was 0.65 nM. In addition, at Cytochrome P450 3A4 [4], the IC50 stood at 2400 nM.
Turning to `O=C(N[C@H](Cc1ccc2[nH]c(=O)oc2c1)C(=O)N1CCC(N2CCCCC2)CC1)N1CCC(N2Cc3ccccc3NC2=O)CC1`, the Ki in data set [3] worked out at 0.27 nM. The IC50 on Cytochrome P450 3A4 [4] came to 30000 nM.
Regarding `O=C(N[C@H](Cc1cccc2ccccc12)C(=O)N1CCC(N2CCCCC2)CC1)N1CCC(n2c(=O)[nH]c3ccccc32)CC1`, the Ki in data set [3] was 7.2 nM. The IC50 on Cytochrome P450 3A4 [4] came out at 30 nM.
`COc1ccc(C[C@@H](NC(=O)N2CCC(n3c(=O)[nH]c4ccccc43)CC2)C(=O)N2CCC(N3CCCCC3)CC2)cc1`: the inhibition constant Ki in data set [3] came out at 1400 nM.

Values taken from ChEMBL document CHEMBL2057150, “The synthesis and SAR of calcitonin gene-related peptide (CGRP) receptor antagonists derived from tyrosine surrogates. Part 1” (Bioorg Med Chem Lett, 2012).
